One assay concerns the target Vasopressin V1 receptor (Rattus norvegicus, UniProt P48974+P30560). The experiment in a line: Inhibition of radioligand [3H]AVP binding to the vasopressin V1 receptor in rat liver tissue. The procedure, abridged:
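Crude membranes from male rat liver (V1 sites) competed with 1 nM [3H]AVP (80–90 Ci/mmol). Equilibrium 30 min, 30 °C, buffer 100 mM Tris-HCl, 5 mM MgCl2, 0.1% BSA, 50 μM PMSF, 50 μg/mL bacitracin, pH 8.0. 10 μM unlabeled AVP for nonspecific binding. Filtration through glass-fiber filters. IC50 from linear regression over seven concentrations.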

The target of the next assay is T1, Oxytocin receptor (Rattus norvegicus, UniProt P70536).
T1 sequence (P70536 whole entry): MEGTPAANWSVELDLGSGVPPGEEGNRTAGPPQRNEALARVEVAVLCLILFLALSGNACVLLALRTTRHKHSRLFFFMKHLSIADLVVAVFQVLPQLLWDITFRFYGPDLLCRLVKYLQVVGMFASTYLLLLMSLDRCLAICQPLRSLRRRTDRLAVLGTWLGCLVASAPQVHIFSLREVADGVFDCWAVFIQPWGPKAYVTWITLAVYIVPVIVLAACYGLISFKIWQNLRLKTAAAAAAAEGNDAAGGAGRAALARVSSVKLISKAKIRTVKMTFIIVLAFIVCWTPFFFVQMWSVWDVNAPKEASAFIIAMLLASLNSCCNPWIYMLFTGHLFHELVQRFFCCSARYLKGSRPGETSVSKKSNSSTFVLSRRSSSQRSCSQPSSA
The experiment in a line: Inhibition of radioligand [3H]oxytocin binding at the oxytocin (OT) receptor in rat uterine tissue. Put shortly: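 Uteri taken from rats given diethylstilbestrol dipropionate (0.3 mg/kg ip, 18–24 h before), crude membranes. 1 nM [3H]OT (30–60 Ci/mmol), equilibrium 60 min at 22 °C in 50 mM Tris-HCl, 5 mM MgCl2, 0.1% BSA, pH 7.4. Nonspecific binding with 1 mM unlabeled OT. Filtered on glass fiber. Initial single-concentration screen, then IC50 from seven concentrations by linear regression.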

A further assay has as its target Vasopressin V2 receptor (Rattus norvegicus, UniProt Q00788). In words: Inhibition of radioligand [3H]-AVP binding to the vasopressin V2 receptor in rat kidney tissue. Put shortly: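 [3H]AVP (80–90 Ci/mmol) at 2 nM competed on crude membranes from male rat kidney medulla (V2 sites). Equilibrium 30 min at 30 °C in 100 mM Tris-HCl, 5 mM MgCl2, 0.1% BSA, 50 μM PMSF, 50 μg/mL bacitracin, pH 8.0. Nonspecific binding with 10 μM unlabeled AVP. Glass-fiber filtration. IC50 by linear regression of % inhibition vs log concentration, seven concentrations.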

Structures are written as SMILES.

Sequence of Vasopressin V2 receptor (Q00788 whole entry): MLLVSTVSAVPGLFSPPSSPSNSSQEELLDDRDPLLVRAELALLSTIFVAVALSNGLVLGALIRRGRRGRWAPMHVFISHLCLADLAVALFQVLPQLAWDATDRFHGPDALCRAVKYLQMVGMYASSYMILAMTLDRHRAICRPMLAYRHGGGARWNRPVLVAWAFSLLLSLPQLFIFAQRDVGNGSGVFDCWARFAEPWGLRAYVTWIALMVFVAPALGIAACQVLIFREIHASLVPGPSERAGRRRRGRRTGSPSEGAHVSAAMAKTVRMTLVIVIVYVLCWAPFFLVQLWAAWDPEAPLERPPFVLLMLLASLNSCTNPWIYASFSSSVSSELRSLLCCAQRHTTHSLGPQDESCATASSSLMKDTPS

In the case of `CC1(C)[C@@H]2CC[C@@]1(CS(=O)(=O)N1CCC3(C=Cc4ccccc43)CC1)[C@@](O)(CNC(=O)CC13CC4CC(CC(C4)C1)C3)C2`, the 50% inhibitory concentration (IC50) is above 3 µM on Vasopressin V1 receptor, 0.48 µM at Oxytocin receptor and above 3 µM at Vasopressin V2 receptor.

As to `Cn1cncc1CC(=O)N[C@@H](CCC(N)=O)C(=O)N[C@H]1C[C@H]2CC[C@]1(CS(=O)(=O)N1CCC3(CCc4ccccc43)CC1)C2(C)C`, the IC50 was above 0.3 µM on Vasopressin V1 receptor, 0.0023 µM on Oxytocin receptor and above 0.3 µM on Vasopressin V2 receptor.

On to `CC(C)[C@@H](N)C(=O)N[C@H]1C[C@H]2CC[C@]1(CS(=O)(=O)N1CCC3(CCc4ccccc43)CC1)C2(C)C`, for which the IC50 at Vasopressin V1 receptor was 3 µM; at Oxytocin receptor, 0.11 µM; at Vasopressin V2 receptor, above 3 µM.

Take `CC1(C)[C@@H]2CC[C@@]1(CS(=O)(=O)N1CCC3(C=Cc4ccccc43)CC1)[C@@](O)(CNC(=O)[C@@H](N)CCC(N)=O)C2`: the values for the IC50 at Vasopressin V1 receptor, at Oxytocin receptor and on Vasopressin V2 receptor were above 0.3 µM, 0.09 µM and 3 µM, respectively.

With `CC1(C)[C@@H]2CC[C@@]1(CS(=O)(=O)N1CCC3(CCc4ccccc43)CC1)[C@@H](NC(=O)CCc1ccccc1)C2`, the half-maximal inhibitory concentration (IC50) on Vasopressin V1 receptor was 10 µM; at Oxytocin receptor, 0.53 µM; at Vasopressin V2 receptor, above 10 µM.

Turning to `CC1(C)[C@@H]2CC[C@@]1(CS(=O)(=O)N1CCC3(C=Cc4ccccc43)CC1)/C(=N\O)C2`, the IC50 at Vasopressin V1 receptor is 10 µM; at Oxytocin receptor it was 0.65 µM; at Vasopressin V2 receptor, above 10 µM.

Turning to `CC1(C)[C@@H]2CC[C@@]1(CS(=O)(=O)N1CCC3(CCc4ccccc43)CC1)[C@@H](NC(=O)[C@H](CCC(N)=O)NC(=O)CCN)C2`, the IC50 at Vasopressin V1 receptor stood at 0.49 µM; at Oxytocin receptor, 0.0063 µM; at Vasopressin V2 receptor it was 1.8 µM.

For the molecule `CC1(C)[C@@H]2CC[C@@]1(CS(=O)(=O)N1CCC3(CCc4ccccc43)CC1)[C@@H](N1C(=O)NC(Cc3c[nH]cn3)C1=O)C2` (single isomer, unassigned; isomer A), the figures for the IC50 on Vasopressin V1 receptor, on Oxytocin receptor and on Vasopressin V2 receptor were 0.6 µM, 0.016 µM and 2 µM, respectively.

For `CC(=O)N[C@@H]1C[C@H]2CC[C@]1(CS(=O)(=O)N1CCC3(CCc4ccccc43)CC1)C2(C)C`, the IC50 was 10 µM on Vasopressin V1 receptor, 1.2 µM at Oxytocin receptor and above 10 µM at Vasopressin V2 receptor.

Regarding `CC1(C)[C@@H]2CC[C@@]1(CS(=O)(=O)N1CCC3(CCc4ccccc43)CC1)[C@@H](NC(=O)NCCc1c[nH]cn1)C2`, the IC50 worked out at 4.7 µM on Vasopressin V1 receptor, 0.068 µM on Oxytocin receptor and 14 µM on Vasopressin V2 receptor.

As for `CC(C)CC1NC(=O)N([C@H]2C[C@H]3CC[C@]2(CS(=O)(=O)N2CCC4(CCc5ccccc54)CC2)C3(C)C)C1=O` (some centres undefined), the 50% inhibitory concentration (IC50) on Vasopressin V1 receptor turned out to be 1.2 µM; at Oxytocin receptor it was 0.092 µM; on Vasopressin V2 receptor, 4.2 µM.

Turning to `CC1(C)[C@@H]2CC[C@@]1(CS(=O)(=O)N1CCC3(CCc4ccccc43)CC1)[C@@H](NC(=O)C(CCS(C)(=O)=O)NC(=O)Cc1c[nH]cn1)C2` (some centres undefined), the half-inhibitory concentration (IC50) at Vasopressin V1 receptor worked out at 0.44 µM; on Oxytocin receptor, 0.0012 µM; at Vasopressin V2 receptor, 0.28 µM.

Consider `COC(=O)CNC(=O)N[C@H]1C[C@H]2CC[C@]1(CS(=O)(=O)N1CCC3(CCc4ccccc43)CC1)C2(C)C`, for which the IC50 at Vasopressin V1 receptor was above 3 µM; on Oxytocin receptor, 0.16 µM; on Vasopressin V2 receptor it was above 3 µM.

In the case of `CC1(C)[C@@H]2CC[C@@]1(CS(=O)(=O)N1CCC3(CCc4ccccc43)CC1)[C@@H](N1C(=O)C3CCC(=N)N3C1=O)C2` (some centres undefined), the 50% inhibitory concentration (IC50) came to 1.1 µM on Vasopressin V1 receptor, 0.021 µM at Oxytocin receptor and 3.8 µM at Vasopressin V2 receptor.

With `CC1(C)[C@@H]2CC[C@@]1(CS(=O)(=O)N1CCC3(CCc4ccccc43)CC1)[C@@H](NC(=O)Cc1ccncc1)C2`, the concentration for half-maximal inhibition (IC50) was above 1 µM on Vasopressin V1 receptor, 0.12 µM on Oxytocin receptor and 10 µM on Vasopressin V2 receptor.

Take `CC(C(=O)N[C@H]1C[C@H]2CC[C@]1(CS(=O)(=O)N1CCC3(CCc4ccccc43)CC1)C2(C)C)c1cn(C)cn1` (some centres undefined): the IC50 is 3 µM at Vasopressin V1 receptor, 0.06 µM on Oxytocin receptor and above 3 µM on Vasopressin V2 receptor.

Take `CC1(C)[C@@H]2CC[C@@]1(CS(=O)(=O)N1CCC3(C=Cc4ccccc43)CC1)[C@@](O)(CNC(=O)NC1CCCCC1)C2`: the results for the IC50 at Vasopressin V1 receptor, on Oxytocin receptor and at Vasopressin V2 receptor were 0.95 µM, 0.17 µM and 18 µM, respectively.

For the molecule `CC(=O)NCC[C@@]1(O)C[C@H]2CC[C@]1(CS(=O)(=O)N1CCC3(C=Cc4ccccc43)CC1)C2(C)C`, the IC50 at Vasopressin V1 receptor was 2.7 µM; at Oxytocin receptor, 0.15 µM; on Vasopressin V2 receptor, 30 µM.

Turning to `CC1(C)[C@@H]2CC[C@@]1(CS(=O)(=O)N1CCC3(CCc4ccccc43)CC1)[C@@H](NC(=O)[C@@H](Cc1c[nH]cn1)NC(=O)CCC(N)=O)C2`, the IC50 worked out at 3 µM on Vasopressin V1 receptor, 0.032 µM at Oxytocin receptor and 3 µM on Vasopressin V2 receptor.

`CCC(C(=O)N[C@H]1C[C@H]2CC[C@]1(CS(=O)(=O)N1CCC3(CCc4ccccc43)CC1)C2(C)C)c1c[nH]cn1` (some centres undefined): the IC50 was determined as 4 µM at Vasopressin V1 receptor, 0.17 µM at Oxytocin receptor and 15 µM on Vasopressin V2 receptor.

For `CC1(C)[C@@H]2CC[C@@]1(CS(=O)(=O)N1CCC3(CCc4ccccc43)CC1)[C@@H](NC(=O)C(CCS(C)(=O)=O)c1c[nH]cn1)C2` (stereo in doubt), the IC50 on Vasopressin V1 receptor worked out at 1.5 µM; at Oxytocin receptor, 0.011 µM; on Vasopressin V2 receptor, 2.9 µM.

For `CC1(C)[C@@H]2CC[C@@]1(CS(=O)(=O)N1CCC3(CCc4ccccc43)CC1)[C@@H](N)C2`, the half-maximal inhibitory concentration (IC50) is above 10 µM at Vasopressin V1 receptor, 30 µM at Oxytocin receptor and above 10 µM at Vasopressin V2 receptor.

Regarding `CC1(C)[C@@H]2CC[C@@]1(CS(=O)(=O)N1CCC3(CCc4ccccc43)CC1)[C@@H](NC(=O)[C@H](CCC(N)=O)NC(=O)Cc1c[nH]cn1)C2`, the half-maximal inhibitory concentration (IC50) at Vasopressin V1 receptor was 2.3 µM; at Oxytocin receptor it was 0.0022 µM; at Vasopressin V2 receptor it was 0.81 µM.

`CN(C)[C@H](Cc1c[nH]cn1)C(=O)N[C@H]1C[C@H]2CC[C@]1(CS(=O)(=O)N1CCC3(CCc4ccccc43)CC1)C2(C)C`: the IC50 came out at 1.7 µM on Vasopressin V1 receptor, 0.049 µM at Oxytocin receptor and 3.4 µM on Vasopressin V2 receptor.

Consider `CC1(C)[C@@H]2CC[C@@]1(CS(=O)(=O)N1CCC3(C=Cc4ccccc43)CC1)[C@@](O)(CN)C2`, for which the IC50 is above 1 µM on Vasopressin V1 receptor, 1.3 µM at Oxytocin receptor and above 10 µM at Vasopressin V2 receptor.

As to `CC1(C)[C@@H]2CC[C@@]1(CS(=O)(=O)N1CCC3(CCc4ccccc43)CC1)[C@@H](NC(=O)N(CCC(=O)O)CCc1c[nH]cn1)C2`, the half-maximal inhibitory concentration (IC50) was 4 µM on Vasopressin V1 receptor, 0.023 µM at Oxytocin receptor and 8.6 µM on Vasopressin V2 receptor.

Take `CC1(C)[C@@H]2CC[C@@]1(CS(=O)(=O)N1CCC3(C=Cc4ccccc43)CC1)[C@@](O)(CNC(=O)Cc1cccnc1)C2`: the half-inhibitory concentration (IC50) on Vasopressin V1 receptor was determined as 0.89 µM; at Oxytocin receptor it was 0.053 µM; on Vasopressin V2 receptor, 4.5 µM.

Take `CC1(C)[C@@H]2CC[C@@]1(CS(=O)(=O)N1CCC3(CCc4ccccc43)CC1)/C(=N\O)C2`: the half-inhibitory concentration (IC50) on Vasopressin V1 receptor came to 3.2 µM; at Oxytocin receptor it was 0.45 µM; on Vasopressin V2 receptor, 13 µM.

As a reminder, the IC50 is the concentration that inhibits the measured activity by half.

The record behind these values is ChEMBL document CHEMBL1126550, “Nanomolar-affinity, non-peptide oxytocin receptor antagonists” (J Med Chem, 1993).
